These results are taken from ChEMBL document CHEMBL1141510, “Synthesis and antioxidant activities of 3,5-dialkoxy-4-hydroxycinnamamides” (Bioorg Med Chem Lett, 2008).

Test [1] in a line: Antioxidant activity assessed as ABTS radical scavenging activity at 150 uM. The test is classed as functional.
Test [2] has as its system Radical scavenging activity. In words: Antioxidant activity assessed as DPPH radical scavenging activity. The format is functional. The method in brief: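 Sample in ethanol added 1:9 to 0.15 mM DPPH radical in ethanol. Test compound solutions ranged 3–1000 µg/ml. Ethanol alone served as control. Reaction ran 10 min at 25 °C, then absorbance was read at 517 nm. Scavenging expressed as percent loss relative to control absorbance. EC50 taken as the concentration giving 50% loss of DPPH radical.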

The next test relates to Brain. Description: Inhibition of lipid peroxidation in Sprague-Dawley rat brain after 30 mins by TBARS assay. The format is functional, tissue-based. To be noted: 0.5 h. Summed up:
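Brain from male Sprague–Dawley rats (about 10 weeks old) homogenized in ice-cold 10 mM Tris–HCl, pH 7.4, and spun 10 min at 1000g; the supernatant was used. TBARS read at 532 nm against a 1,1,3,3-tetraethoxypropane external standard.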

In test [3] the test system is Radical scavenging activity. Description: Antioxidant activity assessed as DPPH radical scavenging activity at 300 uM. The format is functional.
Test [4] can be described thus: Antioxidant activity assessed as ABTS radical scavenging activity. The test is classed as functional.

Each structure is given as a SMILES string. pIC50: −log10 of the molar value.

`CCCC(C)Oc1cc(/C=C/C(=O)NCc2cc(C(C)(C)C)c(O)c(C(C)(C)C)c2)cc(OC(C)CCC)c1O` (centres undefined): the Activity in test [1] was 47%. Also, the figures for the negative logarithm of the IC50 (pIC50) (in test [2]; with Brain) were 4.18 and 6.24, respectively.
As to `CCCCOc1cc(/C=C/C(=O)O)cc(OCCCC)c1O`, in the test on Brain, the pIC50 was 5.43.
Regarding `CCC(CC)Oc1cc(/C=C/C(=O)NCCc2cc(C(C)(C)C)c(O)c(C(C)(C)C)c2)cc(OC(CC)CC)c1O`, the Activity in test [3] was 55%. The molecule further had a pIC50 with Brain of 6.36.
On to `CCCCOc1cc(/C=C/C(=O)NCCc2cc(C(C)(C)C)c(O)c(C(C)(C)C)c2)cc(OCCCC)c1O`, for which the pIC50 with Brain was 6.39.
For `CCCCCCOc1cc(/C=C/C(=O)NCc2cc(C(C)(C)C)c(O)c(C(C)(C)C)c2)cc(OCCCCCC)c1O`, in test [3], the Activity is 75%. For the same molecule, the pIC50 was 5.45 in the test on Brain and 4.63 in test [4].
In turn, `CCCCCCOc1cc(/C=C/C(=O)O)cc(OCCCCCC)c1O` showed a pIC50 in the test with Brain of 5.65.
With `CCCC(C)Oc1cc(/C=C/C(=O)NCCc2cc(C(C)(C)C)c(O)c(C(C)(C)C)c2)cc(OC(C)CCC)c1O` (centres undefined), the Activity in test [1] came to 64%. In addition, the figures for the pIC50 (in test [2]; with Brain) were 4.07 and 6.44, respectively.
The corresponding values for `CCCCOc1cc(/C=C/C(=O)NCc2cc(C(C)(C)C)c(O)c(C(C)(C)C)c2)cc(OCCCC)c1O` are 57%, 3.75 and 6.38.
In the case of `COc1cc(/C=C/C(=O)NCc2cc(C(C)(C)C)c(O)c(C(C)(C)C)c2)cc(OC)c1O`, the pIC50 in test [2] is 4.10; in the test with Brain, 5.84; in test [4], 4.95.
Take `CCCC(C)Oc1cc(/C=C/C(=O)O)cc(OC(C)CCC)c1O` (centres undefined): the pIC50 in the test on Brain was 5.32.
Same read-out and setting: the same measure for `COc1cc(CC(=O)NCCCc2ccc(C)c(C)c2)ccc1O`: 4.59; for `COc1cc(/C=C/C(=O)O)cc(OC)c1O` [SINAPINATE]: 5.32.
With `CCCCCCOc1cc(/C=C/C(=O)NCCCc2ccc(C)c(C)c2)cc(OCCCCCC)c1O`, the pIC50 in test [2] was 4.11; with Brain, 6.54; in test [4] it was 4.55.
Consider `CCCOc1cc(/C=C/C(=O)NCc2cc(C(C)(C)C)c(O)c(C(C)(C)C)c2)cc(OCCC)c1O`, for which the Activity in test [1] was 24%. In addition, the pIC50 is 4.14 in test [2] and 6.57 in the test on Brain.
For the molecule `COc1cc(/C=C/C(=O)NCCc2cc(C(C)(C)C)c(O)c(C(C)(C)C)c2)cc(OC)c1O`, the results for the pIC50 (in test [2]; in the test on Brain; in test [4]) were 4.16, 6.16 and 4.81, respectively.
On to `CCC(CC)Oc1cc(/C=C/C(=O)NCCCc2ccc(C)c(C)c2)cc(OC(CC)CC)c1O`, for which the Activity in test [1] stood at 49%. Besides, the pIC50 in test [2] was 4.07; with Brain it was 5.76.
Turning to `CCCCCCOc1cc(/C=C/C(=O)NCCc2cc(C(C)(C)C)c(O)c(C(C)(C)C)c2)cc(OCCCCCC)c1O`, the pIC50 in test [2] was 4.12; in the test with Brain, 5.56; in test [4], 4.56.
With `CCCOc1cc(/C=C/C(=O)NCCc2cc(C(C)(C)C)c(O)c(C(C)(C)C)c2)cc(OCCC)c1O`, the Activity in test [1] amounted to 37%. In addition, the pIC50 was 3.94 in test [2] and 6.59 with Brain.
For `CCCC(C)Oc1cc(/C=C/C(=O)NCCCc2ccc(C)c(C)c2)cc(OC(C)CCC)c1O` (centres undefined), the negative-log IC50 (pIC50) in test [2] was 4.16; with Brain it was 5.88; in test [4], 4.58.
Regarding `CCC(CC)Oc1cc(/C=C/C(=O)NCc2cc(C(C)(C)C)c(O)c(C(C)(C)C)c2)cc(OC(CC)CC)c1O`, the Activity in test [1] came to 44%. Also, the results for the pIC50 (in test [2]; with Brain) were 4.17 and 6.09, respectively.
In the test on Brain, `CCC(CC)Oc1cc(/C=C/C(=O)O)cc(OC(CC)CC)c1O` had a pIC50 of 5.66.
Still for that read-out and setting: the same measure for `COc1cc(CNC(=O)CCCc2ccc(C)c(C)c2)ccc1O`: 4.24.

For orientation: pIC50 means the negative decadic logarithm of the IC50, by convention in mol/L.
